# Experiments:
# Salmonella typhimurium [1] = assay: Ames activity in TA 98+S9, expressed as maximum fold increase in mutation frequency; type: functional, Salmonella enterica subsp. enterica serovar Typhimurium
# How it was run: (§1)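 Salmonella typhimurium TA98 plate incorporation assay with S9 mix. The S9 is the postmitochondrial fraction of livers from Aroclor 1254-treated Sprague–Dawley rats, supplemented with cofactors for NADPH generation. Tested across 6–2000 μg/plate. The value is the maximum increase in mutation frequency relative to background across that dose range.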
# Salmonella typhimurium [2] = assay: Ames activity in TA 98+S9, expressed as maximum fold increase in mutation frequency; NI means no increase; type: functional, organism-based; conditions: Salmonella enterica subsp. enterica serovar Typhimurium; how it was run: as §1
# [3] = target: T1, Neuropeptide Y receptor type 5 (Homo sapiens, UniProt Q15761); assay: Binding affinity to the human Neuropeptide Y receptor Y5 (NPY5)
# T1 sequence (Q15761 whole entry): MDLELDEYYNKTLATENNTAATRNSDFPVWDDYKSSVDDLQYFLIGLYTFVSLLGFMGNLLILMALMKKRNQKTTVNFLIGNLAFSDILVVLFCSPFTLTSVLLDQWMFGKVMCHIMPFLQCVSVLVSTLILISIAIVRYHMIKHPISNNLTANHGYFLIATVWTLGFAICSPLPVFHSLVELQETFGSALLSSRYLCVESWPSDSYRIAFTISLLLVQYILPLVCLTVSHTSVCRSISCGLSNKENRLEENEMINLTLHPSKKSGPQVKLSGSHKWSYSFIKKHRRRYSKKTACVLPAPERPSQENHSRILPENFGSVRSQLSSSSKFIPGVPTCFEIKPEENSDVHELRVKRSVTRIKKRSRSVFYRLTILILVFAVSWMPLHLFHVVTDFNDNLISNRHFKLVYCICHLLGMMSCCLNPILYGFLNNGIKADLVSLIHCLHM
# How it was run: (§2)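 Membranes from Hi5 insect cells infected 48 h with baculovirus carrying rat or human NPY-5 receptor, prepared by sonication in hypotonic Tris/EDTA/sucrose buffer and harvested on a 41% sucrose cushion. 0.01 µCi [125I]PYY incubated with membranes and compound in HEPES buffer (CaCl2, MgCl2, 0.5% BSA, pH 7.4) for 2 h at room temperature. Filtered onto PEI-treated GF/C plates, then scintillation counted.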
# [4] = Bioavailability of compound at a dose 30 umol/kg administered orally; type: ADME, organism-based; conditions: eutheria, in vivo, po, at 30 µmol/kg
# [5] = target: T1, Neuropeptide Y receptor type 5; assay: The compound was evaluated in vitro for: human Neuropeptide Y receptor Y5 functional antagonism
# [6] = Half-life of compound at a dose 30 umol/kg administered orally; type: ADME, organism-based; conditions: in vivo, po
# [7] = Clearance level at a dose 10 umol/kg administered intravenously; type: ADME, organism-based; conditions: in vivo, iv
# [8] = target: T1, Neuropeptide Y receptor type 5; assay: Compound was evaluated for functional antagonism of Neuropeptide Y receptor Y5 activity in cellular Ca flux
# [9] = Half-life of compound at a dose 10 umol/kg was administered intravenously; type: ADME, organism-based; conditions: in vivo, iv
# [10] = Percent inhibition of 5-HT2b and adenosine transport at 10 uM Y1, Y2, Y4 and 80 other receptors at > 10 uM; type: functional
# How it was run: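 Selectivity screen with compound tested at 10 µM for binding to 5HT2b receptor and for inhibition of adenosine transport. Y1, Y2, Y4 and 80 other receptors were also screened. Human Y1, Y2 and Y4 membranes came from SK-N-MC cells, KAN-TS cells and stable Y4-expressing CHO cells, using the [125I]PYY filtration binding format.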
# [11] = Maximum concentration of compound at a dose 30 umol/kg administered orally; type: ADME, organism-based; design: dose 30 umol/kg, route oral; conditions: in vivo, po
# [12] = Tmax of compound at a dose 30 umol/kg administered orally; type: ADME, organism-based; conditions: in vivo, po
# [13] = Volume of distribution of compound at a dose 10 umol/kg was administered intravenously; type: ADME, organism-based; conditions: in vivo, iv, read-out: Vss
# Rattus norvegicus [14] = assay: Concentration of compound in rat whole brain after oral dosing at 2 mg/kg after 90 min; type: functional, organism-based; design: dose 2 mg/kg
# How it was run: (§3)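 Single oral dose of 2 mg/kg to rats. Plasma, whole brain and CSF concentrations were measured at 90 min.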
# Rattus norvegicus [15] = assay: Concentration of compound in rat CSF after oral dosing at 2 mg/kg after 90 min; type: functional, organism-based; design: dose 2 mg/kg; how it was run: as §3
# Rattus norvegicus [16] = assay: Concentration of compound in rat plasma after oral dosing at 2 mg/kg after 90 min; type: functional, organism-based; design: dose 2 mg/kg; how it was run: as §3
# Salmonella typhimurium [17] = assay: Mutagenicity (Ames activity) for Salmonella Typhimurium TA98 in the presence of rat liver S9 mix, at 100 ug/plate conc.; type: functional, Salmonella enterica subsp. enterica serovar Typhimurium
# How it was run: (§4)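 Ames plate incorporation assay with S. typhimurium TA98 and TA100, run as described by Maron and Ames. Metabolic activation used S9 mix from livers of Aroclor 1254-treated Sprague–Dawley rats with an NADPH-generating cofactor system. Test substance given at 3.3–100 µg/plate. Read-out was revertant colonies per plate against a solvent control.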
# Salmonella typhimurium [18] = assay: Mutagenicity (Ames activity) for Salmonella Typhimurium TA100 in the presence of rat liver S9 mix, at 3.3 ug/plate conc.; type: functional, Salmonella enterica subsp. enterica serovar Typhimurium; how it was run: as §4
# Salmonella typhimurium [19] = assay: Mutagenicity (Ames activity) for Salmonella Typhimurium TA98 in the presence of rat liver S9 mix, at 33 ug/plate conc.; type: functional, Salmonella enterica subsp. enterica serovar Typhimurium; how it was run: as §4
# Salmonella typhimurium [20] = assay: Mutagenicity (Ames activity) for Salmonella Typhimurium TA98 in the presence of rat liver S9 mix, at 3.3 ug/plate conc.; type: functional, Salmonella enterica subsp. enterica serovar Typhimurium; how it was run: as §4
# Salmonella typhimurium [21] = assay: Mutagenicity (Ames activity) for Salmonella Typhimurium TA100 in the presence of rat liver S9 mix, at 100 ug/plate conc.; type: functional, Salmonella enterica subsp. enterica serovar Typhimurium; how it was run: as §4
# Salmonella typhimurium [22] = assay: Mutagenicity (Ames activity) for Salmonella Typhimurium TA100 in the presence of rat liver S9 mix, at 10 ug/plate conc.; type: functional, Salmonella enterica subsp. enterica serovar Typhimurium; how it was run: as §4
# Salmonella typhimurium [23] = assay: Mutagenicity (Ames activity) for Salmonella Typhimurium TA100 in the presence of rat liver S9 mix, at 33 ug/plate conc.; type: functional, Salmonella enterica subsp. enterica serovar Typhimurium; how it was run: as §4
# Salmonella typhimurium [24] = assay: Mutagenicity (Ames activity) for Salmonella Typhimurium TA98 in the presence of rat liver S9 mix, at 10 ug/plate conc.; type: functional, Salmonella enterica subsp. enterica serovar Typhimurium; how it was run: as §4
# [25] = Bioavailability in rat; type: ADME, organism-based; conditions: in vivo, read-out: Bioavailabiility
# How it was run: (§5)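 Rats received a DMA:PEG:H2O 1:1:1 solution, iv at 10 µmol/kg and po at 30 µmol/kg. Half-life, Vss, clearance, Cmax, Tmax and oral bioavailability were derived from plasma levels.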
# [26] = Compound was evaluated for functional antagonism of NPY activity in cellular Ca flux
# [27] = target: T1, Neuropeptide Y receptor type 5; assay: In vitro human Neuropeptide Y receptor Y5 functional antagonism (reporter gene assay)
# [28] = target: T2, Neuropeptide Y receptor type 5 (Rattus norvegicus, UniProt Q63634); assay: Binding affinity against rat Neuropeptide Y receptor Y5; how it was run: as §2
# T2 sequence (Q63634 whole entry): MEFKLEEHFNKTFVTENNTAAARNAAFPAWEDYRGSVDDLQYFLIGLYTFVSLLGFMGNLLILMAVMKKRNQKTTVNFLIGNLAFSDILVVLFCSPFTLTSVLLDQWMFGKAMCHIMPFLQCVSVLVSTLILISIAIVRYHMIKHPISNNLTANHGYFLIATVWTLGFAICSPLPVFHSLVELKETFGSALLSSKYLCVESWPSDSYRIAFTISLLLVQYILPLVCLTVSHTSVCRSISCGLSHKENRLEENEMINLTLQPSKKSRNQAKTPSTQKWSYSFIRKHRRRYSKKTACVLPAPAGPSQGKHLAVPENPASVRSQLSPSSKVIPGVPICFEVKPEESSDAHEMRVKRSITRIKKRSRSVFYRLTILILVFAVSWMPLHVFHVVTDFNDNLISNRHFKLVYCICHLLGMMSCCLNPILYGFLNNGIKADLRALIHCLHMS
# [29] = Half life in rat was reported; type: ADME, organism-based; conditions: in vivo; how it was run: as §5
compound,measurement,setting,value
Cc1cccc2c3cc(N)ccc3n(C(C)C)c12,Mutation frequency,Salmonella typhimurium [1],6
CC(C)n1c2ccccc2c2cc(N)c(Cl)cc21,Mutation frequency,Salmonella typhimurium [1],43
CC(C)n1c2ccc(N)cc2c2cc(F)ccc21,Mutation frequency,Salmonella typhimurium [1],15
Cc1c(N)ccc2c1c1ccccc1n2C(C)C,NI,Salmonella typhimurium [2],no increase
CCn1c2ccccc2c2cc(CC(=O)NCc3ccncc3)ccc21,IC50,[3],2250 nM
CS(=O)(=O)n1c2ccccc2c2cc(NC(=O)CCc3ccncc3)ccc21,IC50,[3],1 nM
O=C(Nc1ccc2c(c1)c1ccccc1n2C1CCOC1)N1CCOCC1 (configuration not stated),IC50,[3],40 nM
CCn1c2ccccc2c2cccc(NC(=O)CCc3ccncc3)c21,IC50,[3],440 nM
CC(C)n1c2ccccc2c2cc(NC(=O)N3CCOCC3)ccc21,IC50,[3],2 nM
CN(C)S(=O)(=O)n1c2ccccc2c2cc(NC(=O)N3CCOCC3)ccc21,IC50,[3],350 nM
CC(C)c1c(N)ccc2c1c1ccccc1n2C(C)C,NI,Salmonella typhimurium [2],no increase
CC(C)n1c2ccccc2c2c(F)c(NC(=O)N3CCOCC3)c(F)cc21,IC50,[3],12 nM
Cc1c(NC(=O)N2CCOCC2)ccc2c1c1ccccc1n2C(C)C,bioavailability,[4],76%
same,IC50,[5],37 nM
same,half-life,[6],6.4 h
same,clearance,[7],1.33 mL/min/kg
same,IC50,[8],6 nM
same,half-life,[9],3.7 h
same,inhibition,[10],70%
same,IC50,[3],3 nM
same,Cmax,[11],35 µM
same,Tmax,[12],1 h
same,Vd,[13],0.41 L/kg
Cc1cc2c(c(C)c1NC(=O)N1CCOCC1)c1ccccc1n2C(C)C,IC50,[3],390 nM
Cc1cc2c(cc1N)c1ccccc1n2C(C)C,Mutation frequency,Salmonella typhimurium [1],3
Cc1c(N)cc(C)c2c1c1ccccc1n2C(C)C,NI,Salmonella typhimurium [2],no increase
CS(=O)(=O)n1c2ccccc2c2cc(N)ccc21,Max fold increase,Salmonella typhimurium [1],35
CC(C)(C)Cn1c2ccccc2c2cc(NC(=O)N3CCOCC3)ccc21,IC50,[3],78 nM
Cc1cccc2c3cc(NC(=O)N4CCOCC4)ccc3n(C(C)C)c12,IC50,[3],2 nM
CCOc1c(NC(=O)N2CCOCC2)ccc2c1c1ccccc1n2C(C)C,IC50,[3],270 nM
CN(C)S(=O)(=O)n1c2ccccc2c2cc(NC(=O)CCc3ccncc3)ccc21,IC50,[3],8 nM
O=C(CCc1ccncc1)Nc1ccc2[nH]c3ccccc3c2c1,IC50,[3],230 nM
CCn1c2ccccc2c2cc(NC(=O)N3CCOCC3)ccc21,Concentration,Rattus norvegicus [14],500 nM
same,IC50,[3],7 nM
same,Concentration,Rattus norvegicus [15],17 nM
same,Concentration,Rattus norvegicus [16],740 nM
CCOc1c(N)ccc2c1c1ccccc1n2C(C)C,NI,Salmonella typhimurium [2],no increase
Cc1c(NC(=O)N2CCOCC2)cc(C)c2c1c1ccccc1n2C(C)C,IC50,[3],710 nM
CCn1c2ccccc2c2cc(N(C)C(=O)CCc3ccncc3)ccc21,IC50,[3],2200 nM
CCn1c2ccccc2c2cc(CNC(=O)Cc3ccncc3)ccc21,IC50,[3],3400 nM
O=C(CSc1ccncc1)Nc1ccc(C(=O)c2ccccc2)cc1,IC50,[3],350 nM
CCn1c2ccccc2c2cc(N)ccc21,Revertant colonies per plate,Salmonella typhimurium [17],897
same,Revertant colonies per plate,Salmonella typhimurium [18],192
same,Mutation frequency,Salmonella typhimurium [1],43
same,Revertant colonies per plate,Salmonella typhimurium [19],1227
same,Revertant colonies per plate,Salmonella typhimurium [20],623
same,Revertant colonies per plate,Salmonella typhimurium [21],483
same,Revertant colonies per plate,Salmonella typhimurium [22],358
same,Revertant colonies per plate,Salmonella typhimurium [23],466
same,Revertant colonies per plate,Salmonella typhimurium [24],1416
CC(=O)n1c2ccccc2c2cc(NC(=O)CCc3ccncc3)ccc21,IC50,[3],3 nM
CS(=O)(=O)n1c2ccccc2c2cc(NC(=O)N3CCOCC3)ccc21,IC50,[3],15 nM
CCn1c2ccccc2c2cc(C(=O)NCCc3ccncc3)ccc21,IC50,[3],700 nM
CC(C)c1c(NC(=O)N2CCOCC2)ccc2c1c1ccccc1n2C(C)C,IC50,[3],770 nM
CCn1c2ccccc2c2c(NC(=O)CCc3ccncc3)cccc21,IC50,[3],> 10000 nM
CC(C)n1c2ccccc2c2cc(N)ccc21,Mutation frequency,Salmonella typhimurium [1],3
Cc1cc2c(c(C)c1N)c1ccccc1n2C(C)C,NI,Salmonella typhimurium [2],no increase
CC(C)(C)Cn1c2ccccc2c2cc(N)ccc21,Mutation frequency,Salmonella typhimurium [1],5
CC(C)n1c2ccccc2c2cc(NC(=O)CCc3ccncc3)ccc21,IC50,[3],1 nM
CC(C)n1c2ccc(F)cc2c2cc(NC(=O)N3CCOCC3)ccc21,IC50,[3],3 nM
CCn1c2ccccc2c2cc(NC(=O)CCc3ccncc3)ccc21,bioavailability,[25],1%
same,IC50,[26],2 nM
same,IC50,[27],11 nM
same,IC50,[28],7 nM
same,IC50,[3],2 nM
same,half-life,[29],0.25 h
CC(C)n1c2ccccc2c2c(F)c(N)c(F)cc21,Mutation frequency,Salmonella typhimurium [1],2
CN(C)S(=O)(=O)n1c2ccccc2c2cc(N)ccc21,Max fold increase,Salmonella typhimurium [1],39
O=C(CCc1ccncc1)Nc1ccc(C(=O)c2ccccc2)cc1,IC50,[3],300 nM
Cn1c2ccccc2c2cc(NC(=O)CCc3ccncc3)ccc21,IC50,[3],33 nM
Nc1ccc2c(c1)c1ccccc1n2C1CCOC1 (configuration not stated),Mutation frequency,Salmonella typhimurium [1],66
CCn1c2ccccc2c2ccc(NC(=O)CCc3ccncc3)cc21,IC50,[3],800 nM

# — ChEMBL document CHEMBL1135535, “Discovery and optimization of a series of carbazole ureas as NPY5 antagonists for the treatment of obesity” (J Med Chem, 2002)
